Data on one compound can be found in ChEMBL document CHEMBL3526048, “In vitro metabolism of rivoglitazone, a novel peroxisome proliferator-activated receptor γ agonist, in rat, monkey, and human liver microsomes and freshly isolated hepatocytes” (Drug Metab Dispos, 2011).

The target in one series is Cytochrome P450 2C19 (Homo sapiens, UniProt P33261). Nature of the series: Activity of human CYP2C19 expressed in microsomes isolated from baculovirus infected insect cell assessed as enzyme-mediated (2S,3S,4S,5R,6R)-3,4,5-trihydroxy-6-(5-(4-((6-methoxy-1-methyl-1H-benzo[d]imidazol-2-yl)methoxy)benzyl)-2,4-dioxothiazolidin-3-yl)tetrahydro-2H-pyran-2-carboxylic acid formation at 20 uM after 2 hrs by radio-HPLC/LC-MS/MS analysis in presence of UDPGA and UDPGA/SAM. The format is ADME.
Chain of Cytochrome P450 2C19 (P33261 whole entry): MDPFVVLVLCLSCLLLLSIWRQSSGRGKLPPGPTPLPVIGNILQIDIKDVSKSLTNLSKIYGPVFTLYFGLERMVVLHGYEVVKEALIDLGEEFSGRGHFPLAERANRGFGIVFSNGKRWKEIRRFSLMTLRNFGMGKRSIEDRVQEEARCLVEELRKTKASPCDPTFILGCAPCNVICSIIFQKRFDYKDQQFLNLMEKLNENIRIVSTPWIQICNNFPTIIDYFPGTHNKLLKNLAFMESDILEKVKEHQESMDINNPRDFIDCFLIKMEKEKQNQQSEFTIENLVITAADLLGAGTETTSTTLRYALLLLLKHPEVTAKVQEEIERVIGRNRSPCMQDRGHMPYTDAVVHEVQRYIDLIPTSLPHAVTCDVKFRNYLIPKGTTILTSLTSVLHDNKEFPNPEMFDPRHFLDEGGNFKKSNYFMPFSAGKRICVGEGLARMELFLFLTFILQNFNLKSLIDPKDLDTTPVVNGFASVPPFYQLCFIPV

Series [1] has as its target T1, Cytochrome P450 2D6 (Homo sapiens, UniProt P10635). Nature of the series: Activity of human CYP2D6 expressed in microsomes isolated from baculovirus infected insect cell assessed as enzyme-mediated (2S,3S,4S,5R,6R)-3,4,5-trihydroxy-6-(5-(4-((6-methoxy-1-methyl-1H-benzo[d]imidazol-2-yl)methoxy)benzyl)-2,4-dioxothiazolidin-3-yl)tetrahydro-2H-pyran-2-carboxylic acid formation at 20 uM after 2 hrs by radio-HPLC/LC-MS/MS analysis in presence of UDPGA and UDPGA/SAM. In kind it is ADME.

A short description of series [2]: Drug metabolism in cynomolgus monkey liver microsomes assessed as formation of 2-((4-((2,4-dioxothiazolidin-5-yl)methyl)phenoxy)methyl)-1-methyl-1H-benzo[d]imidazol-6-yl hydrogen sulfate at 20 uM by radio-HPLC/LC-MS/MS analysis. In kind it is ADME, Macaca fascicularis.
The next series has as its target Cytochrome P450 3A4 (Homo sapiens, UniProt P08684). Nature of the series: Activity of human CYP3A4 expressed in microsomes isolated from baculovirus infected insect cell assessed as enzyme-mediated 2-mercapto-3-(4-((6-methoxy-1-methyl-1H-benzo[d]imidazol-2-yl)methoxy)phenyl)propanoic acid formation at 20 uM after 2 hrs by radio-HPLC/LC-MS/MS analysis in presence of NADPH-generating system. In kind it is ADME. Summed up:
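Baculovirus-insect-cell microsomes expressing the human CYP (1 mg/ml protein) were incubated with [14C]rivoglitazone (20 μM) in 50 mM potassium phosphate (pH 7.4) or 100 mM Tris-HCl (pH 7.5) with an NADPH-generating system (2 mM NADP+, 20 mM glucose 6-phosphate, 2 units/ml G6PDH, 10 mM MgCl2) for 2 h at 37°C. Insect-cell control supersomes served as the control. Reactions were stopped with acetonitrile, and the concentrated supernatants were analysed by radio-HPLC, LC-MS and LC-MS/MS.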

The nature of series [3]: Drug metabolism in human hepatocytes assessed as formation of 2-hydroxy-3-(4-((6-methoxy-1-methyl-1H-benzo[d]imidazol-2-yl)methoxy)phenyl)propanamide at 30 uM after 3 hrs by radio-HPLC/LC-MS/MS analysis in presence of NADPH-generating system and NADPH-generating system/SAM. The format is ADME, cell-based, Hepatocyte.
The target in series [4] is T2, UDP-glucuronosyltransferase 2B7 (Homo sapiens, UniProt P16662).
T2 sequence (P16662 whole entry): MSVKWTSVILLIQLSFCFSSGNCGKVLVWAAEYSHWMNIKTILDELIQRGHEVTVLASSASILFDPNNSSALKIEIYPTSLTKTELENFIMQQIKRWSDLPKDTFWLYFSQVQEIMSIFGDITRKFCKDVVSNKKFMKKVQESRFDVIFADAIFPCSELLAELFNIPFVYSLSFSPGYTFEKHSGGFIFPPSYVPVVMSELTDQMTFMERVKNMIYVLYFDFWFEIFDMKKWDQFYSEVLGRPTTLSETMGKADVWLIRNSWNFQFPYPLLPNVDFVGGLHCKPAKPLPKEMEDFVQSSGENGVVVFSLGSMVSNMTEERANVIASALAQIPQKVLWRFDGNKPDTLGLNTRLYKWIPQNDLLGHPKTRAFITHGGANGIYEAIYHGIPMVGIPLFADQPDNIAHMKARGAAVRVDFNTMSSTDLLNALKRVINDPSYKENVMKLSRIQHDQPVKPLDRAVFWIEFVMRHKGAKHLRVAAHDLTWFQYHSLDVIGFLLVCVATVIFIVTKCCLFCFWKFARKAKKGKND
Nature of the series: Activity of human UGT2B7 expressed in microsomes isolated from baculovirus infected insect cell assessed as enzyme-mediated 3-(4-((6-methoxy-1-methyl-1H-benzo[d]imidazol-2-yl)methoxy)phenyl)-2-(methylsulfonyl)propanamide formation at 20 uM after 4 hrs by radio-HPLC/LC-MS/MS analysis in presence of NADPH-generating system/SAM. In kind it is ADME.

In series [5] the target is T1, Cytochrome P450 2D6. Nature of the series: Activity of human CYP2D6 expressed in microsomes isolated from baculovirus infected insect cell assessed as enzyme-mediated 3-(4-((6-methoxy-1-methyl-1H-benzo[d]imidazol-2-yl)methoxy)phenyl)-2-(methylthio)propanamide formation at 20 uM after 2 hrs by radio-HPLC/LC-MS/MS analysis in presence of NADPH-generating system/SAM. In kind it is ADME.

Series [6] has as its target T3, UDP-glucuronosyltransferase 1A9 (Homo sapiens, UniProt O60656).
T3 sequence (O60656 whole entry): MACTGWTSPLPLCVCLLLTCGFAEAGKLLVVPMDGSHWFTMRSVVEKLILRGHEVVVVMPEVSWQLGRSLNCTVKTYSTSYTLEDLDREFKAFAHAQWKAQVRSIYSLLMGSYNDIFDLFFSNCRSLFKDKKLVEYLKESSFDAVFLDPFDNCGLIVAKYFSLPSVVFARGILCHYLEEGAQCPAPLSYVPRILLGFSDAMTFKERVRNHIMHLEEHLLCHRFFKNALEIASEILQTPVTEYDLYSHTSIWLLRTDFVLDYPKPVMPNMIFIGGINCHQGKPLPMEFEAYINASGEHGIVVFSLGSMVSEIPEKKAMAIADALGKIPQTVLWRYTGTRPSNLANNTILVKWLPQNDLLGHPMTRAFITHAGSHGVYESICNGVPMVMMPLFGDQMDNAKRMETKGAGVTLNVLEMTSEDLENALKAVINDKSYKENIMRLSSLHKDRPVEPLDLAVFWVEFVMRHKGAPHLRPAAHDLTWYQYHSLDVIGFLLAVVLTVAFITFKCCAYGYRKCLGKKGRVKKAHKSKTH
Nature of the series: Activity of human UGT1A9 expressed in microsomes isolated from baculovirus infected insect cell assessed as enzyme-mediated 2-mercapto-3-(4-((6-methoxy-1-methyl-1H-benzo[d]imidazol-2-yl)methoxy)phenyl)propanoic acid formation at 20 uM after 4 hrs by radio-HPLC/LC-MS/MS analysis in presence of UDPGA. The format is ADME.

The target of series [7] is T2, UDP-glucuronosyltransferase 2B7. Put plainly: Activity of human UGT2B7 expressed in microsomes isolated from baculovirus infected insect cell assessed as enzyme-mediated 3-(4-((6-methoxy-1-methyl-1H-benzo[d]imidazol-2-yl)methoxy)phenyl)-2-(methylthio)propanamide formation at 20 uM after 4 hrs by radio-HPLC/LC-MS/MS analysis in presence of NADPH-generating system/SAM in presence of UDPGA and UDPGA/SAM. In kind it is ADME.

The next series concerns Liver microsome. Nature of the series: Drug metabolism in Sprague-Dawley rat liver microsomes assessed as formation of 2-amino-3-((1-carboxy-2-(4-((6-methoxy-1-methyl-1H-benzo[d]imidazol-2-yl)methoxy)phenyl)ethyl)disulfanyl)propanoic acid at 20 uM by radio-HPLC/LC-MS/MS analysis. The format is ADME.

Structures are written as SMILES.

T1 sequence (P10635 whole entry): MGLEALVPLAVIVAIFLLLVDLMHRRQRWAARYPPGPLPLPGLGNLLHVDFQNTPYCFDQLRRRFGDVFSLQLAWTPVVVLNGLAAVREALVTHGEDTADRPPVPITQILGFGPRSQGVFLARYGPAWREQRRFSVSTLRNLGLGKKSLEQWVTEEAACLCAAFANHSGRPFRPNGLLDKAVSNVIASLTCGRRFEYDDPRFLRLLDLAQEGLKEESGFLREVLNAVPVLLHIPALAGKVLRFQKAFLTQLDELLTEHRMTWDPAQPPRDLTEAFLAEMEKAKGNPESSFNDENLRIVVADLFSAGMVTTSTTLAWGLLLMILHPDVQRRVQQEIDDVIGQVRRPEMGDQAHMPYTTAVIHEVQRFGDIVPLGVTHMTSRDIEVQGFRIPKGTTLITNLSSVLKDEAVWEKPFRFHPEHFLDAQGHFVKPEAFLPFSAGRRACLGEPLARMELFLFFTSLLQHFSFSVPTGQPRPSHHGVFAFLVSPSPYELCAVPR
Chain of Cytochrome P450 3A4 (P08684 whole entry): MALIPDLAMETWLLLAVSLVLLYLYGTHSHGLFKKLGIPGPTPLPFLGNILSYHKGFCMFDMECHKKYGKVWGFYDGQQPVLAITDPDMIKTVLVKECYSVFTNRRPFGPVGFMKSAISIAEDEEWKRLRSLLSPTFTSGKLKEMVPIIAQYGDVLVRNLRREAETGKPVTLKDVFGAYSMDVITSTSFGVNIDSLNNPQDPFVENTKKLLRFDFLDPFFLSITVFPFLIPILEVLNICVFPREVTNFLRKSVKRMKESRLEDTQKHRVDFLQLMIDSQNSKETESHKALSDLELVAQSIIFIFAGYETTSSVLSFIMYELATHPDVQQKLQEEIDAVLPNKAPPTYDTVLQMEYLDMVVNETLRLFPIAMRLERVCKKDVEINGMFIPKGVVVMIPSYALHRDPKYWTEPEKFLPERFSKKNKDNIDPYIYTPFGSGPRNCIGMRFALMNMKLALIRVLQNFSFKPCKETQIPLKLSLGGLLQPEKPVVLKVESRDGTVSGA

In the case of `COc1ccc2nc(COc3ccc(C[14CH]4SC(=O)NC4=O)cc3)n(C)c2c1.Cl` (racemic), the Drug metabolism entry on Cytochrome P450 2C19 is “metabolite_not_detected”; on Cytochrome P450 2D6 [1], “metabolite_not_detected”; in [2], “metabolite_not_detected”; on Cytochrome P450 3A4 it was “metabolite_detected”; in series [3] it was “metabolite_not_detected”; in series [4] it was “metabolite_not_detected”. For the same compound, the Drug metabolism entry (at Cytochrome P450 2D6 [5]; in [6]; in series [7]; with Liver microsome) was “metabolite_not_detected” throughout.
